Consider 14 molecules from PubChem BioAssay.

Assay [1] in a line: Her2 expression decrease, cell viability multiplex – SKBR3 breast tumor cells, AlphaScreen, ATP viability, primary screen (AID 461;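 active = Her2 level under about 52% in both replicate screens, with viability over 70% of control, limit read from the data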;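 as to Her2 level: lower value means less Her2 protein in the cells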;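 as to viability: percent of carrier control wells set as 100% viability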). The note with it: SKBR3 Her2 protein level, 18-24 h, measured here: SKBR3 viability, ATP luminescence, at 10 µM. On the technique in general: In Alpha technology, singlet oxygen from a donor bead excites a nearby acceptor bead.
Assay [2] has as its target Receptor tyrosine-protein kinase erbB-2 (Homo sapiens) (UniProt P04626). Described as above. The note with it: 18-24 h, at 10 µM, stronger effect = lower value.
Assay [3] is described as follows: reduced viability of SK-BR-3 breast cancer cells – cell-based, 24 h, human, pilot screen (AID 572;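 active = viability at or below 10% of carrier control in both of two separate runs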;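 also: compound exposure lasted between 18 and 24 h rather than exactly 24 h; 100% = carrier-treated control wells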). The note with it: SK-BR-3 viability, CellTiter-Glo luminescence, at 10 µM, stronger effect = lower value.
Assay [4] in a line: HUVEC growth inhibition – cell-based, human, primary screen (AID 575;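 active = viability at or below 30% in both replicate assays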;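 also: 100% = median of untreated cell wells with 0.1% DMSO on each plate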). The note with it: HUVEC proliferation, CellTiter-Glo luminescence, 72 h; at 10 µM; stronger effect = lower value. The essentials:
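System – primary HUVEC, no more than 12 passages · Medium – Low-serum (2% FBS) EBM, supplemented · Times – 72 h exposure, 37 °C, 5% CO2, 30 min RT equilibration · Measured by – luminescent ATP assay · Read-out – % viability relative to median vehicle-well signal on each plate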
For orientation: In ATP-based viability assays light output follows the ATP content of the culture.

A short description of assay [5]: H69AR cell proliferation blockers – human, duplicate replicates, primary screen (AID 580;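 active = viability at or under a set limit in both replicates, limit being median viability minus 3 SD, cut at about 48% in these data, passing the limit was not always enough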;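 also: 100% = mean luminescence of untreated wells and 0% = no signal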). The note with it: H69AR lung tumor cells viability, ATP luminescence, 72 h; at 10 µM; stronger effect = lower value.
The nature of assay [6]: MRP1 drug-resistance reversers in H69AR cells – cell-based, doxorubicin co-treatment, pilot screen (AID 601). The note with it: CellTiter-Glo, 72 h, at 10 µM; for differential viability (reversal): stronger effect = higher value.
A short description of assay [7]: yeast transport mutant growth inhibition pilot in 384-well plates, post-Golgi transport modulator project (AID 636; in the data active = inhibition above about 31%). The note with it: absorbance 615 nm, about 18 h, stronger effect = higher value.
The nature of assay [8]: growth suppression of yeast trafficking mutant, preliminary HTS, modulators of trafficking downstream of Golgi apparatus project, 1536-format plate, OD 615 nm (AID 637; in the data active = inhibition above about 30%). The note with it: yeast transport mutant growth, absorbance 615 nm, 18 h; stronger effect = higher value.
[9] abbreviates: H69AR cells + 2 uM doxorubicin, measured here: viability with 2 uM doxorubicin, stronger effect = lower value.
[10] abbreviates: H69AR cells, compound alone cytotoxicity.

Activity calls are given as the source filed them.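 The calls were made as follows, unless noted: active = viability loss from added drug above about 55%, and viability with drug at most 40%, in both replicates (limit read from the data, passing the limit was not always enough); inconclusive = both conditions met in only one replicate; inactive = neither replicate meets both conditions.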

Receptor tyrosine-protein kinase erbB-2 (Homo sapiens), sequence (P04626 whole entry, looked up): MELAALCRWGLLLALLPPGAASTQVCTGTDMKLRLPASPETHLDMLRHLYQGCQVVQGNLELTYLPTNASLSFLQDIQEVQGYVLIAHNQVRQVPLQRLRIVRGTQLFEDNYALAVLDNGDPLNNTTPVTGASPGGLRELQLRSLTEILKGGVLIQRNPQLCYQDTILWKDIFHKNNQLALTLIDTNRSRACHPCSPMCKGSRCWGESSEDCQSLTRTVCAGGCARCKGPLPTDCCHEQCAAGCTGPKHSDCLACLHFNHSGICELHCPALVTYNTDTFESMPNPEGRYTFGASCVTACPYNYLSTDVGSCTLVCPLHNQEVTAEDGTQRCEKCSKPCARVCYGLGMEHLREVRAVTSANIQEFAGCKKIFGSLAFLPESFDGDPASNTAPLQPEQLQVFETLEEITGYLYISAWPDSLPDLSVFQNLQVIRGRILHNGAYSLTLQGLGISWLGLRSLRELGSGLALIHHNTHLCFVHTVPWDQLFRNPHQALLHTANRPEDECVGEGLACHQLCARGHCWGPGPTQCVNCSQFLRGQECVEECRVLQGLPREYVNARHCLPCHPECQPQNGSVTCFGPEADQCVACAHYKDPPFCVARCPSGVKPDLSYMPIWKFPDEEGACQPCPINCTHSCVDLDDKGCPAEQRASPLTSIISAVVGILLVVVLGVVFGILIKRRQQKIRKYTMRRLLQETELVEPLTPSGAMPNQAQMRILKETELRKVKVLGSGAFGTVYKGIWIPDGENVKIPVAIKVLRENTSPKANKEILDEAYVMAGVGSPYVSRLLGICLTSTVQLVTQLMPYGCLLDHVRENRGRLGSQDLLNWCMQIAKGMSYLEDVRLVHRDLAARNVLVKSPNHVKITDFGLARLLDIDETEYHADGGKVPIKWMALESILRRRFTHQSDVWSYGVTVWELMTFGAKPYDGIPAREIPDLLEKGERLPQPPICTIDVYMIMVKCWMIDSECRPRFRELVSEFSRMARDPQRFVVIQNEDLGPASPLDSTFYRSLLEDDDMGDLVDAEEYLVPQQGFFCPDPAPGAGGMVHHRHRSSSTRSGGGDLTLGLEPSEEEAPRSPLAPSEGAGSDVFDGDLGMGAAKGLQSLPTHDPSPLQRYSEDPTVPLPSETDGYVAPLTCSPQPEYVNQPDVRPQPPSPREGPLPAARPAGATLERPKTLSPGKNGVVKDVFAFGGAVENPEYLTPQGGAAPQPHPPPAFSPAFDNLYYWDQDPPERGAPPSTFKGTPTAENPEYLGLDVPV

For orientation: viability means a read-out of living cells in per cent, often relative to untreated cells. As a reminder, the inhibition is the drop in the measured response relative to a control, in per cent. Regarding `Cc1cc(C)n(CCc2nc(-c3cccs3)cs2)n1`, the viability in assay [1] is 93%; in assay [3] it was 93% (inactive); in assay [4], 106% (inactive); in assay [5] it was 104% (inactive); in assay [6] (setting [9]) it was 79.2%; in assay [6] (setting [10]), 104%. In addition, the Her2 level in assay [2] was 88% (inactive). Moreover, in assay [6] (H69AR cells + 2 uM doxorubicin), the differential viability (reversal) is 25.3% (inactive). Besides, the inhibition in assay [7] was -2.6% (inactive); in assay [8], -0.48% (inactive).
In the case of `O=C(NCCC1=CCCCC1)c1cc2c(s1)CS(=O)(=O)C2`, the viability in assay [1] was 114%; in assay [3] it was 114% (inactive); in assay [4], 85.7% (inactive); in assay [5], 88.5% (inactive); in assay [6] (setting [9]) it was 83.8%; in assay [6] (setting [10]) it was 88.5%. For the same molecule, in assay [2], the Her2 level was 93.5% (inactive). In addition, in assay [6] (H69AR cells + 2 uM doxorubicin), the differential viability (reversal) was 4.64% (inactive). Further, the inhibition in assay [7] was -3.77% (inactive); in assay [8] it was -3.28% (inactive).
On to `O=C(c1ccco1)N1CCN(/C(=N/S(=O)(=O)c2cccs2)c2ccccc2Cl)CC1`, for which the viability in assay [1] is 77%; in assay [3], 77% (inactive); in assay [4], 88.7% (inactive); in assay [5], 93.1% (inactive); in assay [6] (setting [9]) it was 92.3%; in assay [6] (setting [10]) it was 93.1%. For the same molecule, the Her2 level in assay [2] was 81% (inactive). In assay [6] (H69AR cells + 2 uM doxorubicin), the differential viability (reversal) was 0.85% (inactive). Also, the inhibition in assay [7] was -4.73% (inactive); in assay [8], -3.77% (inactive).
As for `O=C(NCCCN1CCCC1=O)c1ccc2c(c1)NC(=O)C(N1CCOCC1)S2` (stereo not given), the viability in assay [1] is 143%; in assay [3], 143% (inactive); in assay [4] it was 115% (inactive); in assay [5], 89.5% (inactive); in assay [6] (setting [9]) it was 83.3%; in assay [6] (setting [10]) it was 89.5%. Besides, in assay [2], the Her2 level was 94.5% (inactive). Besides, the differential viability (reversal) in assay [6] (H69AR cells + 2 uM doxorubicin) was 6.1% (inactive). In addition, the inhibition in assay [7] is -6.4% (inactive); in assay [8], 0.82% (inactive).
As for `CCOC(=O)c1ccc(NC(=O)NC(C)C2CCCO2)cc1` (stereo not given), the viability is 97.5% in assay [1]; 97.5% (inactive) in assay [3]; 108% (inactive) in assay [4]; 95.6% (inactive) in assay [5]; 90.4% in assay [6] (setting [9]); 95.6% in assay [6] (setting [10]). Besides, in assay [2], the Her2 level was 96.5% (inactive). Moreover, the differential viability (reversal) in assay [6] (H69AR cells + 2 uM doxorubicin) is 5.2% (inactive). Further, the values for the inhibition in assay [7] and in assay [8] were -1.32% (inactive) and -7.94% (inactive), respectively.
For `Cc1cc(C)n(C2=NS(=O)(=O)c3ccccc32)n1`, the viability in assay [1] was 86.5%; in assay [3], 86.5% (inactive); in assay [4], 108% (inactive); in assay [5] it was 101% (inactive); in assay [6] (setting [9]), 95.2%; in assay [6] (setting [10]), 101%. The Her2 level in assay [2] is 115% (inactive). The differential viability (reversal) in assay [6] (H69AR cells + 2 uM doxorubicin) is 6.08% (inactive). The inhibition in assay [7] was 3.07% (inactive); in assay [8] it was 5.08% (inactive).
Regarding `COCCNC(=O)c1ccc2c(c1)nc(C)n2-c1cccc(F)c1`, the viability was 129% in assay [1]; 129% (inactive) in assay [3]; 92.7% (inactive) in assay [4]; 90.5% (inactive) in assay [5]; 90.6% in assay [6] (setting [9]); 90.5% in assay [6] (setting [10]). Further, in assay [2], the Her2 level is 79.5% (inactive). In addition, the differential viability (reversal) in assay [6] (H69AR cells + 2 uM doxorubicin) was -0.17% (inactive). Moreover, the inhibition in assay [7] was -0.92% (inactive); in assay [8], 4.35% (inactive).
Take `COc1ccc(CNC(=O)CN(C(=O)c2ccc(CN3CCOCC3)o2)C2CCCC2)cc1`: the viability in assay [1] was 124%; in assay [3], 124% (inactive); in assay [4] it was 89% (inactive); in assay [5], 93.1% (inactive); in assay [6] (setting [9]), 85.8%; in assay [6] (setting [10]), 93.1%. The Her2 level in assay [2] was 84.5% (inactive). Also, the differential viability (reversal) in assay [6] (H69AR cells + 2 uM doxorubicin) is 7.3% (inactive). The inhibition is -1.87% (inactive) in assay [7] and 0.98% (inactive) in assay [8].
Turning to `Nc1scc(-c2ccncc2)c1Cl`, the viability is 90.5% in assay [1]; 90.5% (inactive) in assay [3]; 83.5% (inactive) in assay [4]; 96.2% (inactive) in assay [5]; 87.7% in assay [6] (setting [9]); 96.2% in assay [6] (setting [10]). Moreover, in assay [2], the Her2 level was 77.5% (inactive). Also, in assay [6] (H69AR cells + 2 uM doxorubicin), the differential viability (reversal) is 8.54% (inactive). For the same molecule, the inhibition was -5.07% (inactive) in assay [7] and -3.49% (inactive) in assay [8].
On to `CCCOc1cc(C)c(S(=O)(=O)N2CCN(C)CC2)cc1C`, for which the viability in assay [1] is 89%; in assay [3], 89% (inactive); in assay [4] it was 104% (inactive); in assay [5] it was 95.2% (inactive); in assay [6] (setting [9]) it was 92.9%; in assay [6] (setting [10]), 95.2%. Further, the Her2 level in assay [2] is 99% (inactive). The differential viability (reversal) in assay [6] (H69AR cells + 2 uM doxorubicin) was 2.26% (inactive). In addition, the inhibition was -1.58% (inactive) in assay [7] and 5.41% (inactive) in assay [8].
With `Cc1cc2nc3c(nc2cc1C)C1(C(=O)O)CCC3(C)C1(C)C` (stereo not given), the viability in assay [1] is 103%; in assay [3] it was 103% (inactive); in assay [4], 99.9% (inactive); in assay [5], 95.3% (inactive); in assay [6] (setting [9]) it was 96.1%; in assay [6] (setting [10]) it was 95.3%. For the same molecule, the Her2 level in assay [2] is 95.5% (inactive). Also, in assay [6] (H69AR cells + 2 uM doxorubicin), the differential viability (reversal) is -0.805% (inactive). Besides, the inhibition is 0% (inactive) in assay [7] and -2.3% (inactive) in assay [8].
Turning to `COC(=O)C1=C(C)NC(=O)C1(Nc1ccc(Cl)cn1)C(F)(F)F` (stereo not given), the viability in assay [1] is 90.5%; in assay [3], 90.5% (inactive); in assay [4] it was 103% (inactive); in assay [5], 96.5% (inactive); in assay [6] (setting [9]), 97.7%; in assay [6] (setting [10]), 96.5%. The Her2 level in assay [2] is 83.5% (inactive). Besides, in assay [6] (H69AR cells + 2 uM doxorubicin), the differential viability (reversal) is -1.2% (inactive). Moreover, the values for the inhibition in assay [7] and in assay [8] were -3.59% (inactive) and -5.17% (inactive), respectively.
On to `O=C(O)CN1C(=O)C2(OCCCO2)c2ccccc21`, for which the viability in assay [1] was 86.5%; in assay [3], 86.5% (inactive); in assay [4], 101% (inactive); in assay [5], 85.1% (inactive); in assay [6] (setting [9]), 85.4%; in assay [6] (setting [10]), 85.1%. The Her2 level in assay [2] is 102% (inactive). Moreover, the differential viability (reversal) in assay [6] (H69AR cells + 2 uM doxorubicin) was -0.23% (inactive). The inhibition in assay [7] is -0.91% (inactive); in assay [8] it was 0.49% (inactive).
Take `CCn1c(=O)cc(SCC(=O)NCCN2CCN(Cc3ccccc3)CC2)c2ccccc21`: the viability was 89% in assay [1]; 89% (inactive) in assay [3]; 80.5% (inactive) in assay [4]; 84.4% (inactive) in assay [5]; 77.3% in assay [6] (setting [9]); 84.4% in assay [6] (setting [10]). Besides, the Her2 level in assay [2] was 89.5% (inactive). In addition, the differential viability (reversal) in assay [6] (H69AR cells + 2 uM doxorubicin) is 7.1% (inactive). The inhibition in assay [7] was -4.47% (inactive); in assay [8], -3.09% (inactive).
